The results in this text go back to ChEMBL document CHEMBL1152489, “Synthesis and biological evaluation of a novel series of 1,5-benzothiazepine derivatives as potential antimicrobial agents” (2009).

Assay [1] relates to Candida albicans. The assay can be described thus: Antifungal activity against Candida albicans ATCC 10231 at 200 ug/disk after 24 hrs by disk diffusion method. The conditions noted are these: ATCC 10231, 24 h, read-out: IZ. The format is functional. The procedure, abridged: (§1)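 Disk diffusion on media seeded with the organism. Sterile paper discs (6 mm) carried test compound dissolved in DMSO at 12.5, 50, 100 or 200 µg/disc. DMSO-only discs served as controls. Plates were incubated 24 h at 37 °C. The read-out is the growth-inhibition zone diameter in mm, averaged over three trials (±1 mm).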
(Agar diffusion results depend on both activity and mobility in agar.)

In assay [2] the test system is Staphylococcus epidermidis. Briefly: Antibacterial activity against Staphylococcus epidermidis ATCC 26069 at <12.5 ug/disk after 24 hrs by disk diffusion method. The format is functional, organism-based. The procedure, abridged:
as §1

Assay [3] concerns Escherichia coli. The assay can be described thus: Antibacterial activity against Escherichia coli ATCC 44752 at 200 ug/disk after 24 hrs by disk diffusion method. The format is functional, organism-based. A digest of the protocol:
as §1

The subject of assay [4] is Staphylococcus aureus. The assay can be described thus: Antibacterial activity against Staphylococcus aureus ATCC 25923 at 50 ug/disk after 24 hrs by disk diffusion method. The format is functional. The conditions noted are these: for zone of inhibition at 50 µg/disc: ATCC 25923, 24 h, read-out: IZ. A digest of the protocol: as §1
The subject of assay [5] is Staphylococcus epidermidis. Briefly: Antibacterial activity against Staphylococcus epidermidis ATCC 26069 at 200 ug/disk after 24 hrs by disk diffusion method. The format is functional. The conditions noted are these: for zone of inhibition at 200 µg/disc: ATCC 26069, 24 h, read-out: IZ. A digest of the protocol:
as §1

Assay [6] deals with Staphylococcus epidermidis. The assay can be described thus: Antibacterial activity against Staphylococcus epidermidis ATCC 26069 after 24 hrs by disk diffusion method. The format is functional, organism-based. The procedure, abridged:
as §1

The test system of assay [7] is Candida albicans. Briefly: Antifungal activity against Candida albicans ATCC 10231 at 50 ug/disk after 24 hrs by disk diffusion method. The format is functional. The conditions noted are these: for zone of inhibition at 50 µg/disc: ATCC 10231, 24 h, read-out: IZ. The procedure, abridged: as §1
The test system of assay [8] is Candida albicans. The assay can be described thus: Antifungal activity against Candida albicans ATCC 10231 at <12.5 ug/disk after 24 hrs by disk diffusion method. The format is functional, organism-based. The procedure, abridged:
as §1

For assay [9], the system named is Staphylococcus aureus. Briefly: Antibacterial activity against Staphylococcus aureus ATCC 25923 at 100 ug/disk after 24 hrs by disk diffusion method. The format is functional. The conditions noted are these: ATCC 25923, 24 h, read-out: IZ. A digest of the protocol:
as §1

Assay [10] relates to Staphylococcus aureus. Briefly: Antibacterial activity against Staphylococcus aureus ATCC 25923 at 200 ug/disk after 24 hrs by disk diffusion method. The conditions noted are these: ATCC 25923, 24 h, read-out: IZ. The format is functional. A digest of the protocol:
as §1

The test system of assay [11] is Escherichia coli. Briefly: Antibacterial activity against Escherichia coli ATCC 44752 at 50 ug/disk after 24 hrs by disk diffusion method. The format is functional, organism-based. A digest of the protocol:
as §1

Assay [12] concerns Staphylococcus epidermidis. Briefly: Antibacterial activity against Staphylococcus epidermidis ATCC 26069 at 100 ug/disk after 24 hrs by disk diffusion method. The conditions noted are these: for zone of inhibition at 100 µg/disc: ATCC 26069, 24 h, read-out: IZ. The format is functional. A digest of the protocol:
as §1

The test system of assay [13] is Staphylococcus epidermidis. The assay can be described thus: Antibacterial activity against Staphylococcus epidermidis ATCC 26069 at 50 ug/disk after 24 hrs by disk diffusion method. The format is functional. The conditions noted are these: for zone of inhibition at 50 µg/disc: ATCC 26069, 24 h, read-out: IZ. The procedure, abridged: as §1
Assay [14] relates to Staphylococcus aureus. Briefly: Antibacterial activity against Staphylococcus aureus ATCC 25923 after 24 hrs by disk diffusion method. The format is functional, organism-based. The procedure, abridged: as §1
Assay [15] has as its system Staphylococcus aureus. Briefly: Antibacterial activity against Staphylococcus aureus ATCC 25923 at <12.5 ug/disk after 24 hrs by disk diffusion method. The format is functional, organism-based. A digest of the protocol: as §1
The test system of assay [16] is Candida albicans. The assay can be described thus: Antifungal activity against Candida albicans ATCC 10231 after 24 hrs by disk diffusion method. The format is functional, organism-based. The procedure, abridged: as §1
For assay [17], the system named is Candida albicans. The assay can be described thus: Antifungal activity against Candida albicans ATCC 10231 at 100 ug/disk after 24 hrs by disk diffusion method. The format is functional. The conditions noted are these: ATCC 10231, 24 h, read-out: IZ. A digest of the protocol: as §1
Assay [18] deals with Escherichia coli. The assay can be described thus: Antibacterial activity against Escherichia coli ATCC 44752 at 100 ug/disk after 24 hrs by disk diffusion method. The format is functional, organism-based. The procedure, abridged: as §1
The test system of assay [19] is Staphylococcus epidermidis. Briefly: Antibacterial activity against Staphylococcus epidermidis ATCC 26069 at 30 ug/disk after 24 hrs by disk diffusion method. The format is functional. The conditions noted are these: ATCC 26069, 24 h, read-out: IZ. The procedure, abridged: (§2)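 Disc diffusion: sterile 6 mm paper discs impregnated with compound dissolved in DMSO, placed on the surface of medium inoculated with the microorganism; DMSO-only discs served as controls. Plates were incubated at 37 °C for 24 h. Growth-inhibition zone diameter (mm) was read and averaged over three trials.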

In assay [20] the test system is Escherichia coli. Briefly: Antibacterial activity against Escherichia coli ATCC 44752 at 30 ug/disk after 24 hrs by disk diffusion method. The format is functional. The conditions noted are these: ATCC 44752, 24 h, read-out: IZ. The procedure, abridged: as §2
Assay [21] deals with Staphylococcus aureus. The assay can be described thus: Antibacterial activity against Staphylococcus aureus ATCC 25923 at 30 ug/disk after 24 hrs by disk diffusion method. The format is functional. The conditions noted are these: ATCC 25923, 24 h, read-out: IZ. The procedure, abridged:
as §2

For assay [22], the system named is Candida albicans. Briefly: Antifungal activity against Candida albicans ATCC 10231 at 25 ug/disk after 24 hrs by disk diffusion method. The format is functional. The conditions noted are these: ATCC 10231, 24 h, read-out: IZ. A digest of the protocol:
as §2

Active and inactive are the calls of the source. No cut-off for these calls is given here.

As to `CCOC(=O)C1C(C)=Nc2ccccc2SC1c1ccc(O)cc1` (centres undefined), the figures for the zone of inhibition at 200 µg/disc (in the assay with Candida albicans [1]; in assay [5]; in the assay with Staphylococcus aureus [10]) were 30 mm, 20 mm and 18 mm, respectively. Further, the outcome (in assay [2]; in the assay with Candida albicans [8]; in the assay on Staphylococcus aureus [15]) was inactive. Further, the “inhibition zone (IZ)” value with Escherichia coli [3], with Escherichia coli [11] and in the assay with Escherichia coli [18] was “inactive” throughout. Besides, the zone of inhibition at 50 µg/disc with Staphylococcus aureus [4] came to 7 mm; with Candida albicans [7], 14 mm; in assay [13], 10 mm. The Activity entry (in assay [6]; with Staphylococcus aureus [14]; in the assay on Candida albicans [16]) was “Dose-dependent effect” throughout. Also, the zone of inhibition at 100 µg/disc in the assay with Staphylococcus aureus [9] was found to be 15 mm; in assay [12], 16 mm; in the assay on Candida albicans [17], 24 mm.

As to `CC(=O)C1=C(C)Nc2ccccc2SC1c1ccc(Cl)cc1` (centres undefined), the zone of inhibition at 200 µg/disc is 24 mm in the assay on Candida albicans [1], 19 mm in [5] and 15 mm in the assay on Staphylococcus aureus [10]. In addition, the outcome (in [2]; with Candida albicans [8]; in the assay on Staphylococcus aureus [15]) was inactive. Besides, the “inhibition zone (IZ)” value in the assay on Escherichia coli [3], in the assay on Escherichia coli [11] and in the assay with Escherichia coli [18] was “inactive” each time. The zone of inhibition at 50 µg/disc in the assay with Staphylococcus aureus [4] came to 12 mm; in the assay with Candida albicans [7], 18 mm; in [13] it was 17 mm. In addition, the Activity result (in assay [6]; with Staphylococcus aureus [14]; in the assay on Candida albicans [16]) was “Dose-dependent effect” throughout. The zone of inhibition at 100 µg/disc is 14 mm in the assay with Staphylococcus aureus [9], 17 mm in assay [12] and 21 mm in the assay with Candida albicans [17].

For the molecule `CN[C@H](CC(C)C)C(=O)N[C@H]1C(=O)N[C@@H](CC(N)=O)C(=O)N[C@H]2C(=O)N[C@H]3C(=O)N[C@H](C(=O)N[C@H](C(=O)O)c4cc(O)cc(O)c4-c4cc3ccc4O)[C@H](O)c3ccc(c(Cl)c3)Oc3cc2cc(c3O[C@@H]2O[C@H](CO)[C@@H](O)[C@H](O)[C@H]2O[C@H]2C[C@](C)(N)[C@H](O)[C@H](C)O2)Oc2ccc(cc2Cl)[C@H]1O` [VANCOMYCIN], the zone of inhibition at 30 µg/disc came out at 18 mm in assay [19], 8 mm in the assay with Escherichia coli [20] and 18 mm with Staphylococcus aureus [21].

`OC(Cn1cncn1)(Cn1cncn1)c1ccc(F)cc1F` [FLUCONAZOLE]: the zone of inhibition at 25 µg/disc with Candida albicans [22] was determined as 23 mm.

On to `CCOC(=O)C1=C(C)Nc2ccccc2SC1c1ccc([N+](=O)[O-])cc1` (centres undefined), for which the zone of inhibition at 200 µg/disc in the assay on Candida albicans [1] and with Staphylococcus aureus [10] was 7 mm each time. The “inhibition zone (IZ)” value (in the assay on Escherichia coli [3]; in the assay on Staphylococcus aureus [4]; in assay [5]; in the assay on Candida albicans [7]; with Escherichia coli [11]; in [12]) was “inactive” throughout. Further, the “inhibition zone (IZ)” value (in assay [13]; in the assay with Escherichia coli [18]) was “inactive” each time. Further, the zone of inhibition at 100 µg/disc in the assay with Staphylococcus aureus [9] and with Candida albicans [17] was 6.5 mm each time.

`CC(=O)C1=C(C)Nc2cc(Cl)ccc2SC1c1ccc(Br)cc1` (centres undefined): the zone of inhibition at 200 µg/disc came to 15 mm in the assay on Candida albicans [1], 11 mm in [5] and 11 mm in the assay with Staphylococcus aureus [10]. Besides, the “inhibition zone (IZ)” value with Escherichia coli [3], with Escherichia coli [11] and in the assay on Escherichia coli [18] was “inactive” throughout. In addition, the results for the zone of inhibition at 50 µg/disc (in the assay with Staphylococcus aureus [4]; in the assay on Candida albicans [7]; in assay [13]) were 9 mm, 10 mm and 9 mm, respectively. For the same molecule, the values for the zone of inhibition at 100 µg/disc (in the assay on Staphylococcus aureus [9]; in [12]; with Candida albicans [17]) were 10 mm, 10 mm and 11 mm, respectively.
